The values that follow come from paper PMC7439261 (ACS Omega, 2020).

Data set [1] is described as follows: Sulforhodamine cytotoxicity assay, MCF7. In kind it is cell-based. The conditions noted are these: human, MCF7 cells. A digest of the protocol:
(§1)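 Cells were grown in EMEM with 10% FBS, 2 mM L-glutamine, 20 mM HEPES and antibiotics at 37 °C, 5% CO2. Passages were 4–20 for HeLa, MCF7 and Jurkat, and 2–5 for fibroblasts. Seeding per well for 24 h: HeLa 5×10^3, MCF7 and fibroblast 10^4, Jurkat 5×10^4. Test compound (0–200 mg/L, in DMSO) was added for 48 h. Cells were fixed with cold TCA, stained with 0.2% SRB, solubilised in 10 mM Tris and read at 492 nm. Camptothecin was the positive control. Triplicates, three independent experiments.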

A short description of data set [2]: Sulforhodamine cytotoxicity assay, Jurkat. Particulars: human, Jurkat cells. The data set is classed as cell-based. The gist of the method: as §1
The nature of data set [3]: Sulforhodamine cytotoxicity assay, HeLa. In kind it is cell-based. The conditions noted are these: human, HeLa cells. The gist of the method: as §1
Data set [4] is described as follows: Sulforhodamine cytotoxicity assay, fibroblast. The data set is classed as cell-based. Particulars: human, fibroblast cells derived from human foreskins. A digest of the protocol:
as §1

Data set [5] in a line: Sulforhodamine cytotoxicity assay, text summary over four cell lines. The conditions noted are these: human. In kind it is cell-based. The gist of the method: as §1
The next data set concerns H. pylori OX.63. As to the kind of experiment: Broth dilution bioassay MIC/MBC, OX.63. The data set is classed as cell-based, Helicobacter pylori. The conditions noted are these: for MBC: OX.63, 72 h; for MIC: H. pylori OX.63, broth dilution, 48 h.
The test system of a further data set is H. pylori OX.64. As to the kind of experiment: Broth dilution bioassay MIC/MBC, OX.64. The data set is classed as cell-based, Helicobacter pylori. The conditions noted are these: for MIC: H. pylori OX.64, broth dilution, 48 h; for MBC: OX.64, 72 h.
A further data set deals with H. pylori OX.83. Description: Broth dilution bioassay MIC/MBC, OX.83. In kind it is cell-based, Helicobacter pylori. The conditions noted are these: Helicobacter pylori; for MIC: OX.83, 48 h, H. pylori OX.83, broth dilution, 48 h; for MBC: OX.83, 72 h.
For another data set, the system named is H. pylori OX.67. Description: Broth dilution bioassay MIC/MBC, OX.67. In kind it is cell-based, Helicobacter pylori. The conditions noted are these: Helicobacter pylori; for MIC: OX.67, 48 h, H. pylori OX.67, broth dilution, 48 h; for MBC: OX.67, 72 h.
A further data set concerns H. pylori OX.22. As to the kind of experiment: Broth dilution bioassay MIC/MBC, OX.22. Particulars: Helicobacter pylori; for MBC: OX.22, 72 h; for MIC: OX.22, 48 h. The data set is classed as cell-based.
A further data set deals with H. pylori ATCC 43504. Description: Broth dilution bioassay MIC/MBC, ATCC 43504. In kind it is cell-based. Particulars: Helicobacter pylori; for MIC: ATCC43504, 48 h; for MBC: ATCC43504, 72 h.
The test system of another data set is H. pylori ATCC 51932. Description: Broth dilution bioassay MIC/MBC, ATCC 51932. The data set is classed as cell-based. Particulars: Helicobacter pylori; for MIC: ATCC51932, 48 h; for MBC: ATCC51932, 72 h.
The test system of data set [6] is test strains of H. pylori. As to the kind of experiment: Broth dilution bioassay MIC/MBC, text summary over test strains. Particulars: Helicobacter pylori. The data set is classed as cell-based.
Data set [7] addresses H. pylori ATCC 43504 urease (Helicobacter pylori, UniProt P69996). Description: Urease inhibition, salicylate-hypochlorite method. In kind it is biochemical. A digest of the protocol: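 Crude H. pylori ATCC 43504 urease, 0.25 μg (0.04 U), in EDTA–sodium phosphate buffer pH 7.3, was preincubated with test compound at 37 °C for 90 min at 50 rpm. Urea solution (10 mM, as added) was then incubated for 30 min. Ammonia was measured by the salicylate–nitroprusside/alkaline hypochlorite method at 625 nm. Thiourea was the reference inhibitor. IC50 is molar. Triplicates, three independent experiments.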

Where [8] appears, read: Helicobacter pylori, OX.64, 48 h.
[9] abbreviates: Helicobacter pylori, OX.63, 48 h.

≈ marks a conversion by molar mass, not a printed value.

Sequence of H. pylori ATCC 43504 urease (P69996 whole entry): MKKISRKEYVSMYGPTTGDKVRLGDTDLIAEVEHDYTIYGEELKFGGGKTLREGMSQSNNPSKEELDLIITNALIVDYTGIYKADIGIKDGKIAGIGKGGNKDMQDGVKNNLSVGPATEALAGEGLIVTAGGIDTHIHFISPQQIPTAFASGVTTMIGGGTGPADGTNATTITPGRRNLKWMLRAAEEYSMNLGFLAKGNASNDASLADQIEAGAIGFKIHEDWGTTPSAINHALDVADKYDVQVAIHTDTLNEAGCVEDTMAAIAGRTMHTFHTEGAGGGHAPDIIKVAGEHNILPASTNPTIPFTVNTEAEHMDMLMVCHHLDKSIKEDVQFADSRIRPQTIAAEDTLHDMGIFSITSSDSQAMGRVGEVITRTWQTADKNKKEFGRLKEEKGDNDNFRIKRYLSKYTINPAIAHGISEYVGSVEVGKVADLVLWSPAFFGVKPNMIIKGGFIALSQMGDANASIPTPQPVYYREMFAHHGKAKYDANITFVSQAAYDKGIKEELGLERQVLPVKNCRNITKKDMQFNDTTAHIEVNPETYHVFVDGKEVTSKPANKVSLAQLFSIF
Sequence of H. pylori ATCC 43504 urease (P14916 whole entry partner): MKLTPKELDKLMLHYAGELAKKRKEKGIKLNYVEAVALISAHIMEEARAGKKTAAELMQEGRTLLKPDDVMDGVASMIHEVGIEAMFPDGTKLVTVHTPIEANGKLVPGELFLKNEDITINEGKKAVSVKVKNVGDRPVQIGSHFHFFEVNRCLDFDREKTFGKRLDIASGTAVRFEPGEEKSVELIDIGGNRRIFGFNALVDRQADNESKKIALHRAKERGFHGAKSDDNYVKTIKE

Turning to `CC[C@@]1(O)C(=O)OCc2c1cc1n(c2=O)Cc2cc3ccccc3nc2-1` [camptothecin, reference compound], the CC50 at 48 h was 0.005 µg/mL (≈ 0.0144 µM) in [1]; 0.005 µg/mL (≈ 0.0144 µM) in data set [2]; 0.89 µg/mL (≈ 2.55 µM) in data set [3]; 1.57 µg/mL (≈ 4.51 µM) in data set [4]; 0.005 to 1.57 µg/mL (≈ 0.0144 to 4.51 µM) in [5].

Turning to `CC[C@H]1OC(=O)[C@H](C)[C@@H](O[C@H]2C[C@@](C)(OC)[C@@H](O)[C@H](C)O2)[C@H](C)[C@@H](O[C@@H]2O[C@H](C)C[C@H](N(C)C)[C@H]2O)[C@](C)(O)C[C@@H](C)C(=O)[C@H](C)[C@@H](O)[C@]1(C)O` [erythromycin], the MBC was determined as 128 µg/mL (≈ 174 µM) in the data set with H. pylori OX.63 (Helicobacter pylori); 128 µg/mL (≈ 174 µM) in the data set with H. pylori OX.64 (Helicobacter pylori); 128 µg/mL (≈ 174 µM) against H. pylori OX.83; 128 µg/mL (≈ 174 µM) against H. pylori OX.67; 128 µg/mL (≈ 174 µM) with H. pylori OX.22; 0.125 µg/mL (≈ 0.17 µM) in the data set on H. pylori ATCC 43504. Further, the MBC against H. pylori ATCC 51932 stood at 0.125 µg/mL (≈ 0.17 µM). Moreover, the minimal inhibitory concentration (MIC) against H. pylori OX.64 (setting [8]) is 16 to 32 µg/mL (≈ 21.8 to 43.6 µM); in the data set on H. pylori OX.83, 64 µg/mL (≈ 87.2 µM); against H. pylori OX.67, 64 µg/mL (≈ 87.2 µM); with H. pylori ATCC 43504 it was 0.063 µg/mL (≈ 0.0858 µM); against H. pylori ATCC 51932, 0.063 µg/mL (≈ 0.0858 µM).

As for `C[C@H]1COc2c(N3CCN(C)CC3)c(F)cc3c(=O)c(C(=O)O)cn1c23` [levofloxacin], the MIC in data set [6] is 32 µg/mL (≈ 88.6 µM); against H. pylori OX.63 (setting [9]) it was 0.063 µg/mL (≈ 0.174 µM); with H. pylori OX.64 it was 32 µg/mL (≈ 88.6 µM); against H. pylori OX.64 (setting [8]) it was 16 to 32 µg/mL (≈ 44.3 to 88.6 µM); against H. pylori OX.83 it was 0.75 µg/mL (≈ 2.08 µM); in the data set with H. pylori OX.67, 0.063 µg/mL (≈ 0.174 µM). Also, the results for the MIC against H. pylori OX.22, in the data set with H. pylori ATCC 43504 and against H. pylori ATCC 51932 were 0.063 µg/mL (≈ 0.174 µM), 0.125 µg/mL (≈ 0.346 µM) and 0.125 µg/mL (≈ 0.346 µM), respectively. Moreover, the minimal bactericidal concentration (MBC) with H. pylori OX.63 (Helicobacter pylori) is 0.5 µg/mL (≈ 1.38 µM); against H. pylori OX.64 (Helicobacter pylori), 128 µg/mL (≈ 354 µM); with H. pylori OX.83, 1.25 µg/mL (≈ 3.46 µM); with H. pylori OX.67, 0.25 µg/mL (≈ 0.692 µM); in the data set on H. pylori OX.22, 0.5 µg/mL (≈ 1.38 µM); with H. pylori ATCC 43504 it was 0.25 µg/mL (≈ 0.692 µM). Besides, the MBC in the data set with H. pylori ATCC 51932 turned out to be 0.25 µg/mL (≈ 0.692 µM).

As for `Cc1ncc([N+](=O)[O-])n1CCO` [metronidazole], the MIC is 24 to 64 µg/mL (≈ 140 to 374 µM) in data set [6] (48 h); 64 µg/mL (≈ 374 µM) in the data set on H. pylori OX.63; 32 to 64 µg/mL (≈ 187 to 374 µM) against H. pylori OX.63 (setting [9]); 32 µg/mL (≈ 187 µM) in the data set with H. pylori OX.64; 16 to 32 µg/mL (≈ 93.5 to 187 µM) in the data set with H. pylori OX.64 (setting [8]); 1 µg/mL (≈ 5.84 µM) against H. pylori OX.83. Further, the MIC was determined as 2 µg/mL (≈ 11.7 µM) in the data set on H. pylori OX.67, 32 µg/mL (≈ 187 µM) with H. pylori OX.22, 32 µg/mL (≈ 187 µM) with H. pylori ATCC 43504 and 2 µg/mL (≈ 11.7 µM) in the data set with H. pylori ATCC 51932. In addition, the MBC in the data set with H. pylori OX.63 (Helicobacter pylori) came to 256 µg/mL (≈ 1500 µM); in the data set with H. pylori OX.64 (Helicobacter pylori) it was 256 µg/mL (≈ 1500 µM); in the data set on H. pylori OX.83, 2 µg/mL (≈ 11.7 µM); with H. pylori OX.67, 4 µg/mL (≈ 23.4 µM); in the data set with H. pylori OX.22, 256 µg/mL (≈ 1500 µM); with H. pylori ATCC 43504, 192 µg/mL (≈ 1120 µM). The compound further had a minimum bactericidal concentration (MBC) in the data set on H. pylori ATCC 51932 of 4 µg/mL (≈ 23.4 µM).

Take `NC(N)=S` [thiourea, reference compound]: the IC50 in data set [7] (read-out: IC50 (95% CL), urease crude, preincubation 90 min, pH 7.3) was 573 µM. In addition, in data set [7] (slope of dose-response curve of percentage of urease inhibition), the “slope ± SE” value worked out at 1.79 ± 0.093.
